Compound activity deposited in PubChem BioAssay by Broad Institute.
Compounds with a hit are over-represented: about 0.27% of the library has one in this group of screens.
CaV13 ICDI inh – Primary screen for inhibitors of IQ motif and Ca2+-dependent inactivation inhibitor domain binding in CACNA1D, Förster resonance energy transfer in living cells, …. inhibition, % at 12.3 µM. AID 743397. HEK cells, CFP/YFP FRET ICDI-IQ, plate reader, 10 min; percent FRET-ratio fall versus neutral wells. actives 0.098% (n = 340,000);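 active = mean replicate inhibition of at least 30% and at least 1% of replicates passing that level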;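 also: 0% = median of the neutral control wells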
ERAP1 inh – blocks human ERAP1 aminopeptidase activity; Q9NZ08; recombinant ERAP1, Leu-AMC fluorescence, 60 min; inhibition, % at 10.7 µM; actives 0.15% (n = 340,000);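 active = mean replicate inhibition of at least 30%, or all replicates individually reaching that 30% level; inactive = mean below 30% and not every replicate reaching it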;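 also: 0% = neutral control wells and 100% = L-leucinethiol positive control wells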
Target sequence (Q9NZ08 whole entry, looked up): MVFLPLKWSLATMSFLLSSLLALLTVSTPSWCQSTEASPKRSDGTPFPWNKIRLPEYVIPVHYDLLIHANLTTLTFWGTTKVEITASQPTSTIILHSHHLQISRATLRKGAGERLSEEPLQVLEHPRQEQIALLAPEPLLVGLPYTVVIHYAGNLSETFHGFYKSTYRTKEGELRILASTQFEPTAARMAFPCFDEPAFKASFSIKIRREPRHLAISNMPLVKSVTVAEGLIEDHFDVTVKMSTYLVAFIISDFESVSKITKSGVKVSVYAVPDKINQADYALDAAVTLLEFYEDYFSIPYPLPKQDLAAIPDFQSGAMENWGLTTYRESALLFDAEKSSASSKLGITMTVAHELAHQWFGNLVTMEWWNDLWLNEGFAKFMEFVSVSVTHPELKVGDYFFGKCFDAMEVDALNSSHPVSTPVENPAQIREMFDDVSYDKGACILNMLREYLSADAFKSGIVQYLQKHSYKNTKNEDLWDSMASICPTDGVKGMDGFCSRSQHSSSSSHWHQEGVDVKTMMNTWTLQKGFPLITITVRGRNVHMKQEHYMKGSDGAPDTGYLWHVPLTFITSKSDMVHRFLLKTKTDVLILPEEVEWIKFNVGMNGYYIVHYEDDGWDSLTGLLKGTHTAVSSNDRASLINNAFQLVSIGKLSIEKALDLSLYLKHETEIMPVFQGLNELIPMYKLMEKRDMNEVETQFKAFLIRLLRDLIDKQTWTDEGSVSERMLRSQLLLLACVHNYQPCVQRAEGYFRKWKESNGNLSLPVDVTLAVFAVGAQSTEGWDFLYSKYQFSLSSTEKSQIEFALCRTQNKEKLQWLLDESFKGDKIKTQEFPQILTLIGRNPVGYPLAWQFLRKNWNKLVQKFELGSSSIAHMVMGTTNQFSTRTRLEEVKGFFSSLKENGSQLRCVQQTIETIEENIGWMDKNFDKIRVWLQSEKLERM
PvdQ inh – P. aeruginosa PvdQ acylase inhibition; actives 0.063% (n = 340,000); purified PvdQ acylase, fluorescence plate reader; inhibition, % at 10 µM; in the data active = inhibition above about 30%, passing the limit was not always enough;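 also: 0% = vehicle neutral wells and 100% = reference inhibitor wells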
Xi reactivation – X-chromosome reactivation activator | XiGFP mouse fibroblasts, % GFP-positive cells imaging, 3 d; cells co-treated with 5-aza-dC sensitizer; scaled so ellipticine positive control = 100% | activation, % at 7.58 µM | actives 0.055% (n = 360,000) | AID 743238;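 active = mean normalized replicate activation at least 10% and every replicate at or above 10%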;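 also: 0% = median of on-plate neutral control wells and 100% = ellipticine 6 µM median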
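Assay system – SV40-immortalized XiGFP fibroblast cells, line 68-5-11 · Buffer or medium – DMEM supplemented with 5-aza-dC as sensitizing agent · Dosing – one concentration, pinned · Benchmarks – positive control ellipticine, 6 µM final · Times – 3 days compound exposure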
Starred values were filed as active, the others as inactive.

Results for C[C@@H]1CCCCO[C@H](CN(C)Cc2ccccc2)[C@@H](C)CN([C@H](C)CO)C(=O)c2cc(NC(=O)Nc3ccc4c(c3)OCO4)ccc2O1 ?
ERAP1 inh: 2.5; Xi reactivation: -0.2

How did C[C@@H]1CN([C@@H](C)CO)C(=O)c2c(c3ccccc3n2C)-c2ccccc2CO[C@H]1CN(C)Cc1ccccc1 do in these assays?
Xi reactivation: 0.0

Results for Cc1cccc(-c2ccc([C@H]3[C@@H](CO)N4C(=O)CN(C(=O)c5cnccn5)C[C@@H]34)cc2)c1 ?
Xi reactivation: 0.5

What do the screens show for `CN1c2ccc(-c3ccccc3F)cc2[C@@H]2[C@@H](CCN2S(=O)(=O)c2ccccc2F)[C@H]1CO`?
ERAP1 inh: 1.6; Xi reactivation: 0.2

Results for O=CNC1(c2ccccc2)CCCCC1 ?
CaV13 ICDI inh: -6.7; ERAP1 inh: -1.0; PvdQ inh: 94.1*; Xi reactivation: -0.1

Results for O=C(CCCN1C(=O)/C(=C\c2cccs2)SC1=S)Nc1cccc(C(=O)O)c1 ?
CaV13 ICDI inh: -19.2; ERAP1 inh: -1.2; PvdQ inh: -19.9; Xi reactivation: 0.0

How did Cc1c(C)c2ccc(O)c(CN3CCCC3)c2oc1=O do in these assays?
CaV13 ICDI inh: -5.2; ERAP1 inh: 51.2*; PvdQ inh: -7.5; Xi reactivation: 0.0

Results for O=S(=O)(c1ccccc1)N1CC2(C1)[C@@H](c1ccccc1)[C@@H](CO)N2CC1CC1 ?
Xi reactivation: 0.0

How did O=C(CSc1nnc(NC(=O)c2ccccc2C(=O)O)s1)Nc1ccccc1Cl do in these assays?
CaV13 ICDI inh: -3.8; ERAP1 inh: 15.7; PvdQ inh: -5.3; Xi reactivation: 0.3

How did CC(C)NC(=O)N1C[C@@H]2C(c3ccc(Br)cc3)[C@H](C1)N2Cc1ccc(F)cc1 (stereo not given in full) do in these assays?
Xi reactivation: 0.2

Results for Cc1ccc(NCCN(C)C)c2c(=O)c3cc(O)ccc3sc12 ?
CaV13 ICDI inh: -11.2; ERAP1 inh: 63.9*; PvdQ inh: -6.1; Xi reactivation: -0.1

Results for CCOc1cc(/C=C/c2nc3cc(C)c(C)cc3s2)ccc1OCC(=O)N1CCOCC1 ?
CaV13 ICDI inh: -3.7; ERAP1 inh: 36.5*; PvdQ inh: -4.2; Xi reactivation: 0.2

Results for COc1ccc(C[C@H]2CN3C(=NC[C@@H]3C(C)C)N2CCNC(=O)CCC2CCCCC2)cc1 ?
CaV13 ICDI inh: -5.6; PvdQ inh: -9.5; Xi reactivation: 0.3

How did O=C(C[C@@H]1C=C[C@@H](NC(=O)Nc2ccc3c(c2)OCO3)[C@H](CO)O1)NCc1ccc(F)cc1 do in these assays?
ERAP1 inh: -3.7; Xi reactivation: -0.1

What do the screens show for `CS(=O)(=O)N1CC2(C1)[C@@H](c1ccccc1)[C@@H](CO)N2C(=O)C1CCC1`?
Xi reactivation: -0.1

What do the screens show for `O=S(=O)(O)c1cc(O)c2cc(Nc3ccccc3)ccc2c1`?
CaV13 ICDI inh: -9.3; ERAP1 inh: 43.4*; PvdQ inh: 0.7; Xi reactivation: 0.6

What do the screens show for `COc1cc(N2CCCC2)c(OC)cc1/C=C1/NC(=S)NC1=O`?
CaV13 ICDI inh: -15.0; PvdQ inh: -3.3; Xi reactivation: 70.9*

Results for Cc1cc(=O)oc2c(CN3CCOCC3)c(O)ccc12 ?
CaV13 ICDI inh: -5.3; ERAP1 inh: 10.1; PvdQ inh: -17.1; Xi reactivation: 1.4

Results for CN1CCN(Cc2c(O)ccc3cc(-c4ccccn4)c(=O)oc23)CC1 ?
CaV13 ICDI inh: 0.8; ERAP1 inh: 111.6*; PvdQ inh: -4.6; Xi reactivation: 0.0

What do the screens show for `O=C(CCCN1C(=O)/C(=C/c2ccco2)SC1=S)Nc1cccc(C(=O)O)c1`?
CaV13 ICDI inh: -1.2; ERAP1 inh: 31.7*; PvdQ inh: 0.3; Xi reactivation: -0.1

What do the screens show for `Cc1cccc(C)c1NC(=O)CSc1nnc(NC(=O)c2ccccc2C(=O)O)s1`?
CaV13 ICDI inh: -2.8; ERAP1 inh: 44.7*; PvdQ inh: -9.8; Xi reactivation: 0.0

How did COc1ccccc1N(C)c1cc2c(c3c1ccn3C)C1CCC2C1 (stereo not given) do in these assays?
CaV13 ICDI inh: -10.4; ERAP1 inh: 0.5; Xi reactivation: 11.7*

How did O=C(Cc1ccncc1)NCC[C@H]1CC[C@H](NS(=O)(=O)c2ccccc2Cl)[C@@H](CO)O1 do in these assays?
ERAP1 inh: 1.3; Xi reactivation: 0.0

How did O=C(NCc1ccccc1)c1cccc2c1C(=O)c1ccc(/C=C/c3ccccc3)cc1S2(=O)=O do in these assays?
CaV13 ICDI inh: -34.6; ERAP1 inh: 0.7; PvdQ inh: 7.0; Xi reactivation: 17.8*

How did CCC1(CC)NC(=O)N(CC(=O)OCC(=O)NC(=O)c2ccc(Cl)cc2)C1=O do in these assays?
CaV13 ICDI inh: -2.5; ERAP1 inh: 4.5; PvdQ inh: -8.4; Xi reactivation: 0.0

Results for CCn1c(C)[n+](CC)c2ccc(S(=O)(=O)N(C)C)cc21 ?
CaV13 ICDI inh: -6.4; ERAP1 inh: 38.8*; PvdQ inh: 10.8; Xi reactivation: 0.0

How did CCC(=O)N[C@@H]1C=C[C@H](CC(=O)NCc2ccccc2F)O[C@H]1CO do in these assays?
ERAP1 inh: 2.9; Xi reactivation: -0.3

How did CC(Nc1ccc(F)cc1)=[N+](C)CCNS(=O)(=O)c1ccc(Cl)cc1 do in these assays?
CaV13 ICDI inh: -5.2; ERAP1 inh: 38.5*; PvdQ inh: 7.5; Xi reactivation: 0.1

What do the screens show for `Cc1ccc(S(=O)(=O)N(C)c2ccc(C)c([N+](=O)[O-])c2)cc1`?
CaV13 ICDI inh: -17.0; ERAP1 inh: -2.7; PvdQ inh: 0.0; Xi reactivation: 20.9*

What do the screens show for `CCOc1ccc(NC(=O)c2ccccn2)cc1`?
CaV13 ICDI inh: -2.9; ERAP1 inh: -2.0; PvdQ inh: 36.6*; Xi reactivation: 0.1

What do the screens show for `CCc1cc(=O)oc2c(CN3CCN(C)CC3)c(O)ccc12`?
CaV13 ICDI inh: -4.3; ERAP1 inh: 35.7*; PvdQ inh: -5.6; Xi reactivation: 0.0

Results for CC(=O)Nc1cc2c3c(cccc3c1)-c1ccccc1-2 ?
CaV13 ICDI inh: -6.2; ERAP1 inh: -2.8; PvdQ inh: -14.4; Xi reactivation: 99.5*

Results for O=Cc1ccc(-n2cncn2)cc1 ?
CaV13 ICDI inh: -8.6; ERAP1 inh: 6.0; PvdQ inh: -9.3; Xi reactivation: 0.2

Results for CN(C)C(=O)C[C@@H]1C=C[C@H](NC(=O)C2CC2)[C@H](CO)O1 ?
ERAP1 inh: -0.3; Xi reactivation: 1.0

What do the screens show for `Nc1ccc2c(c1)Cc1cc([N+](=O)[O-])ccc1-2`?
CaV13 ICDI inh: -25.3; ERAP1 inh: -2.0; PvdQ inh: -1.1; Xi reactivation: 8.2

How did CN1C(=O)S/C(=C\c2ccc(-n3cncn3)cc2)C1=O do in these assays?
CaV13 ICDI inh: -14.4; ERAP1 inh: -2.0; PvdQ inh: 48.0*; Xi reactivation: -0.1

How did CC(C)C[C@@H]1COCc2cn(nn2)CC[C@H](Cc2ccc(-c3ccccc3)cc2)C(=O)N1 do in these assays?
Xi reactivation: 0.0
